# Test results taken from ChEMBL document CHEMBL3616433, “Synthesis and anti-cancer potential of the positional isomers of NOSH-aspirin (NBS-1120) a dual nitric oxide and hydrogen sulfide releasing hybrid” (Bioorg Med Chem Lett, 2015).
# Active and inactive are the calls of the source. No cut-off for these calls is given here.
# Columns and labels:
# [1] = tested on: HT-29; experiment: Cytotoxicity against human HT-29 cells assessed as growth inhibition after 24 hrs by MTT assay; type: functional, cell-based; conditions: HT-29, 24 h
# Method in brief: (§1)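 Cells grown in RPMI 1640 with 10% FBS, penicillin/streptomycin, at 37°C and 5% CO2. Compounds came from 100 mM DMSO stocks, with final DMSO 1% in all media. Growth was read by colorimetric MTT kit after 24 h. IC50 came from dose-response curves. Mean ± SEM of three to five experiments, each in triplicate.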
# [2] = tested on: HCT-15; experiment: Cytotoxicity against human HCT15 cells assessed as growth inhibition after 24 hrs by MTT assay; type: functional, cell-based; conditions: HCT-15, 24 h; method in brief: as §1
# [3] = tested on: HT-29; experiment: Cytotoxicity against human HT-29 cells assessed as reduction in PCNA expression at 100 to 1000 nM after 24 hrs by ELISA relative to vehicle treated control; type: functional, cell-based
# Method in brief: (§2)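 HT-29 cells (1×10^6 cells/mL) exposed to a range of concentrations for 24 h. PCNA antigen was quantified by ELISA kit per the manufacturer's protocol and expressed as % of vehicle-treated cells. Mean ± SEM of 3 experiments run in duplicate; ANOVA with Tukey's test.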
# [4] = tested on: HT-29; experiment: Induction of apoptosis in human HT-29 cells assessed as early apoptotic cells at 100 to 1000 nM after 24 hrs using annexin-V staining by flow cytometry relative to control; type: functional, cell-based
# Method in brief: (§3)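 HT-29 cells (0.5×10^6 cells/mL) treated 24 h, washed, and resuspended in Annexin binding buffer (HEPES pH 7.4, NaCl, CaCl2). They were stained with Annexin V-FITC (final 0.5 µg/mL) and propidium iodide (final 20 µg/mL) for 5–15 min at room temperature in the dark, then analysed by flow cytometry for early apoptotic cells. Mean ± SEM of 3 experiments in duplicate.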
# [5] = tested on: HT-29; experiment: Induction of ROS generation in human HT-29 cells assessed as increase in intracellular peroxide level at 500 nM after 1 hr using DCFDA staining by flow cytometry relative to control; type: functional
# Method in brief: (§4)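 Plate HT-29 cells at 0.3×10^6/well for 24 h, then treat 1 h. Trypsinize, wash in PBS, and incubate with DCFDA (10 µM) 30 min at 37°C in the dark. Read fluorescence by flow cytometry as fold over basal. Mean ± SEM of three independent experiments.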
# [6] = tested on: HT-29; experiment: Induction of ROS generation in human HT-29 cells assessed as increase in intracellular superoxide anion level at 500 nM after 1 hr using DHE staining by flow cytometry relative to control; type: functional
# Method in brief: (§5)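 HT-29 cells (0.3×10^6/well) plated for 24 h, then treated 1 h. They were trypsinized, PBS-washed, and loaded with dihydroethidium (5 µM) for 30 min at 37°C in the dark. Superoxide fluorescence was measured by flow cytometry relative to basal. Mean ± SEM of three independent experiments.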
# [7] = tested on: HT-29; experiment: Cell cycle arrest in human HT-29 cells assessed as accumulation at G0/G1 phase at 1 to 2 times IC50 after 24 hrs using propidium iodide by flow cytometry; type: functional, cell-based
# Method in brief: (§6)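 HT-29 cells (0.5×10^6) treated 24 h, then trypsinized, fixed in 70% ethanol (10 min, −20°C), held in PBS/1% FBS/0.5% NP-40 on ice 5 min, and stained with propidium iodide 40 µg/mL plus RNase IIA 200 µg/mL. Flow cytometry within 30 min, >10,000 events per subset. Phase percentages were taken from DNA-content histograms. Representative of two experiments agreeing within 10%.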
# [8] = tested on: HT-29; experiment: Cell cycle arrest in human HT-29 cells assessed as accumulation at S phase at 1 to 2 times IC50 after 24 hrs using propidium iodide by flow cytometry; type: functional, cell-based; method in brief: as §6
# [9] = tested on: HT-29; experiment: Cell cycle arrest in human HT-29 cells assessed as accumulation at G2/M phase at 1 to 2 times IC50 after 24 hrs using propidium iodide by flow cytometry; type: functional, cell-based; conditions: in the assay text read “G0/G1 phase” for “G2/M phase”; method in brief: as §6
# [10] = tested on: HT-29; experiment: Cytotoxicity against human HT-29 cells assessed as reduction in PCNA expression after 24 hrs by ELISA; type: functional, cell-based; method in brief: as §2
# [11] = tested on: HT-29; experiment: Cytotoxicity against human HT-29 cells assessed as reduction in PCNA expression at 10 nM after 24 hrs by ELISA relative to vehicle treated control; type: functional; design: scale not given: the % may be the effect or the level left; method in brief: as §2
# [12] = tested on: HT-29; experiment: Cytotoxicity against human HT-29 cells assessed as reduction in PCNA expression at 25 nM after 24 hrs by ELISA relative to vehicle treated control; type: functional; design: scale not given: the % may be the effect or the level left; method in brief: as §2
# [13] = tested on: HT-29; experiment: Cytotoxicity against human HT-29 cells assessed as reduction in PCNA expression at 50 nM after 24 hrs by ELISA relative to vehicle treated control; type: functional; design: scale not given: the % may be the effect or the level left; method in brief: as §2
# [14] = tested on: HT-29; experiment: Cytotoxicity against human HT-29 cells assessed as reduction in PCNA expression at 100 nM after 24 hrs by ELISA relative to vehicle treated control; type: functional; design: scale not given: the % may be the effect or the level left; method in brief: as §2
# [15] = tested on: HT-29; experiment: Induction of apoptosis in human HT-29 cells assessed as early apoptotic cells at 10 nM after 24 hrs using annexin-V staining by flow cytometry relative to control; type: functional; method in brief: as §3
# [16] = tested on: HT-29; experiment: Induction of apoptosis in human HT-29 cells assessed as early apoptotic cells at 25 nM after 24 hrs using annexin-V staining by flow cytometry relative to control; type: functional; method in brief: as §3
# [17] = tested on: HT-29; experiment: Induction of apoptosis in human HT-29 cells assessed as early apoptotic cells at 50 nM after 24 hrs using annexin-V staining by flow cytometry relative to control; type: functional; method in brief: as §3
# [18] = tested on: HT-29; experiment: Induction of apoptosis in human HT-29 cells assessed as early apoptotic cells at 100 nM after 24 hrs using annexin-V staining by flow cytometry relative to control; type: functional; method in brief: as §3
# [19] = tested on: HT-29; experiment: Cell cycle arrest in human HT-29 cells assessed as accumulation at G0/G1 phase at 50 nM after 24 hrs using propidium iodide by flow cytometry (reference value: 39.6%); type: functional; method in brief: as §6
# [20] = tested on: HT-29; experiment: Cell cycle arrest in human HT-29 cells assessed as accumulation at G0/G1 phase at 100 nM after 24 hrs using propidium iodide by flow cytometry (reference value: 39.6%); type: functional; method in brief: as §6
# [21] = tested on: HT-29; experiment: Cell cycle arrest in human HT-29 cells assessed as reduction in S phase at 50 nM after 24 hrs using propidium iodide by flow cytometry (reference value: 31.9%); type: functional; design: scale not given: the % may be the effect or the level left; method in brief: as §6
# [22] = tested on: HT-29; experiment: Cell cycle arrest in human HT-29 cells assessed as reduction in S phase at 100 nM after 24 hrs using propidium iodide by flow cytometry (reference value: 31.9%); type: functional; design: scale not given: the % may be the effect or the level left; method in brief: as §6
# [23] = tested on: HT-29; experiment: Cell cycle arrest in human HT-29 cells assessed as reduction in G2/M phase at 50 nM after 24 hrs using propidium iodide by flow cytometry (reference value: 28.5%); type: functional; design: scale not given: the % may be the effect or the level left; method in brief: as §6
# [24] = tested on: HT-29; experiment: Cell cycle arrest in human HT-29 cells assessed as reduction in G2/M phase at 100 nM after 24 hrs using propidium iodide by flow cytometry (reference value: 28.5%); type: functional; design: scale not given: the % may be the effect or the level left; method in brief: as §6
# [25] = tested on: HT-29; experiment: Induction of ROS generation in human HT-29 cells assessed as increase in intracellular peroxide level at 50 nM after 1 hr using DCFDA staining by flow cytometry relative to control; type: functional; method in brief: as §4
# [26] = tested on: HT-29; experiment: Induction of ROS generation in human HT-29 cells assessed as increase in intracellular superoxide anion level at 50 nM after 1 hr using DHE staining by flow cytometry relative to control
# [27] = tested on: HT-29; experiment: Cytotoxicity against human HT-29 cells assessed as reduction in PCNA expression at 50 to 500 nM after 24 hrs by ELISA relative to vehicle treated control; type: functional, cell-based; method in brief: as §2
# [28] = tested on: HT-29; experiment: Induction of apoptosis in human HT-29 cells assessed as early apoptotic cells at 50 to 500 nM after 24 hrs using annexin-V staining by flow cytometry relative to control; type: functional, cell-based; method in brief: as §3
# [29] = tested on: HT-29; experiment: Induction of ROS generation in human HT-29 cells assessed as increase in intracellular peroxide level at 250 nM after 1 hr using DCFDA staining by flow cytometry relative to control; type: functional; method in brief: as §4
# [30] = tested on: HT-29; experiment: Induction of ROS generation in human HT-29 cells assessed as increase in intracellular superoxide anion level at 250 nM after 1 hr using DHE staining by flow cytometry relative to control; type: functional; method in brief: as §5
# [31] = tested on: HT-29; experiment: Cell cycle arrest in human HT-29 cells assessed as accumulation at G0/G1 phase at 1 to 2 times IC50 after 24 hrs using propidium iodide by flow cytometry
structure (smiles),measurement,setting,value
CC(=O)Oc1ccccc1C(=O)O [ASPIRIN],IC50,[1],> 5000 µM
same,IC50,[2],> 5000 µM
COc1ccc(OC(=O)CCCO[N+](=O)[O-])c(C(=O)Oc2ccc(-c3cc(=S)ss3)cc2)c1,IC50,[1],0.2 µM
same,IC50,[2],0.38 µM
COc1cc(C(=O)Oc2ccc(-c3cc(=S)ss3)cc2)ccc1OC(=O)CCCO[N+](=O)[O-],IC50,[1],0.13 µM
same,IC50,[2],0.22 µM
O=C(CCCO[N+](=O)[O-])Oc1ccc(C(=O)Oc2ccc(-c3cc(=S)ss3)cc2)cc1,IC50,[1],0.45 µM
same,IC50,[2],0.38 µM
same,Activity,[3],Active
same,Activity,[4],Active
same,fold change (FC),[5],11
same,fold change (FC),[6],10
same,Activity,[7],Active
same,Activity,[8],Active
same,Activity,[9],Active
O=C(CCCO[N+](=O)[O-])Oc1ccc(Cl)cc1C(=O)Oc1ccc(-c2cc(=S)ss2)cc1,IC50,[1],0.4 µM
same,IC50,[2],0.17 µM
O=C(CCCO[N+](=O)[O-])Oc1ccccc1C(=O)Oc1ccc(-c2cc(=S)ss2)cc1,IC50,[2],0.057 µM
same,Activity,[10],Dose-dependent effect
same,Activity,[11],80%
same,Activity,[12],65%
same,Activity,[13],48%
same,Activity,[14],20%
same,Activity,[15],15%
same,Activity,[16],35%
same,Activity,[17],65%
same,Activity,[18],78%
same,Activity,[19],53.6%
same,Activity,[20],71.9%
same,Activity,[21],26.1%
same,Activity,[22],18.2%
same,Activity,[23],20.3%
same,Activity,[24],9.9%
same,fold change (FC),[25],16
same,fold change (FC),[26],18
O=C(CCCO[N+](=O)[O-])Oc1cccc(C(=O)Oc2ccc(-c3cc(=S)ss3)cc2)c1,IC50,[1],0.22 µM
same,IC50,[2],0.11 µM
same,Activity,[27],Active
same,Activity,[28],Active
same,fold change (FC),[29],15
same,fold change (FC),[30],21
same,Activity,[7],Active
same,Activity,[8],Active
same,Activity,[31],Active
COc1ccc(C(=O)Oc2ccc(-c3cc(=S)ss3)cc2)cc1OC(=O)CCCO[N+](=O)[O-],IC50,[1],0.43 µM
same,IC50,[2],0.33 µM
O=C(CCCO[N+](=O)[O-])Oc1cccc(C(=O)Oc2ccc(-c3cc(=S)ss3)cc2)c1Cl,IC50,[1],0.21 µM
same,IC50,[2],0.14 µM
O=C(CCCO[N+](=O)[O-])Oc1ccc(C(=O)Oc2ccc(-c3cc(=S)ss3)cc2)cc1Cl,IC50,[1],0.06 µM
same,IC50,[2],0.33 µM
